Results on one compound are retold here after ChEMBL document CHEMBL4359902, “Development of novel chromeno[4,3-c]pyrazol-4(2H)-one derivates bearing sulfonylpiperazine as antitumor inhibitors targeting PI3Kα” (Eur J Med Chem, 2019).

In one data set the test system is A549. Kind of data set: Antiproliferative activity against human A549 cells assessed as reduction in cell viability after 48 hrs by MTT assay. The data set is classed as functional, cell-based. Conditions: A549, 48 h.
For data set [1], the system named is HCT-116. Kind of data set: Induction of apoptosis in human HCT116 cells assessed as early apoptotic cells at 0.5 uM measured after 24 hrs by annexin-v-FITC/propidium iodide staining based FACScan flow cytometry analysis (reference value: 10.0 %). The format is functional.
Data set [2] has as its system HCT-116. In words: Antitumour activity against human HCT116 cells xenografted in nude mouse assessed as tumour growth inhibition at 10 mg/kg, ig administered every 3 days for 3 weeks and measured after 3 weeks relative to control. The data set is classed as functional. Conditions: HCT-116, po, read-out: TGI. The procedure, abridged: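 HCT-116 cells (5 × 10^6 per animal) injected into right flank of nude mice; at ~100 mm³ tumours, randomized into groups of 6. Dosed 10 mg/kg in 5% CMC-Na intragastrically every three days for three weeks; vehicle control 5% CMC-Na. Body weight and tumour size recorded every three days, volume = 0.5 × length × width²; tumours excised and weighed at end. Mean ± SD.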

Data set [3] has as its system HCT-116. In words: Induction of apoptosis in human HCT116 cells assessed as late apoptotic cells at 0.5 uM measured after 24 hrs by annexin-v-FITC/propidium iodide staining based FACScan flow cytometry analysis (reference value: 9.61 %). The data set is classed as functional.
For data set [4], the system named is HCT-116. In words: Cell cycle arrest in human HCT116 cells assessed as accumulation at S phase at 1 uM measured after 24 hrs by propidium iodide staining based flow cytometry analysis (reference value: 50.12 %). The data set is classed as functional.
Data set [5] deals with HCT-116. In words: Induction of apoptosis in human HCT116 cells assessed as early apoptotic cells at 0.25 uM measured after 24 hrs by annexin-v-FITC/propidium iodide staining based FACScan flow cytometry analysis (reference value: 10.0 %). The format is functional.
Data set [6] has as its system HCT-116. In words: Cell cycle arrest in human HCT116 cells assessed as accumulation at G2 phase at 0.5 uM measured after 24 hrs by propidium iodide staining based flow cytometry analysis (reference value: 7.86 %). The data set is classed as functional.
The subject of data set [7] is HCT-116. In words: Induction of apoptosis in human HCT116 cells assessed as early apoptotic cells at 1 uM measured after 24 hrs by annexin-v-FITC/propidium iodide staining based FACScan flow cytometry analysis (reference value: 10.0 %). The data set is classed as functional.
Data set [8] deals with HCT-116. Kind of data set: Cell cycle arrest in human HCT116 cells assessed as accumulation at S phase at 0.25 uM measured after 24 hrs by propidium iodide staining based flow cytometry analysis (reference value: 50.12 %). The format is functional.
Data set [9] deals with HCT-116. In words: Induction of apoptosis in human HCT116 cells assessed as viable cells at 0.5 uM measured after 24 hrs by annexin-v-FITC/propidium iodide staining based FACScan flow cytometry analysis (reference value: 78.5 %). The data set is classed as functional. Conditions: HCT-116, 24 h, read-out: Activity.
The test system of data set [10] is HCT-116. In words: Induction of apoptosis in human HCT116 cells assessed as necrotic cells at 0.25 uM measured after 24 hrs by annexin-v-FITC/propidium iodide staining based FACScan flow cytometry analysis (reference value: 1.87 %). The format is functional.
In data set [11] the test system is HCT-116. Kind of data set: Cell cycle arrest in human HCT116 cells assessed as accumulation at G1 phase at 0.25 uM measured after 24 hrs by propidium iodide staining based flow cytometry analysis (reference value: 42.01 %). The data set is classed as functional.
Data set [12] deals with Phosphatidylinositol 4,5-bisphosphate 3-kinase catalytic subunit gamma isoform (Homo sapiens, UniProt P48736). In words: Inhibition of PI3Kgamma (unknown origin) using diC8-PI(4,5)P2 as substrate incubated for 3 hrs in presence of ATP by fluorescence polarization assay. The procedure, abridged:
(§1)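 Fluorescence polarization competition assay, 10 μL reactions at pH 7: 2.5 mM MgCl₂, 5 mM HEPES, ATP, 10 mM DTT, 50 ng PI3K isoform, diC8-PI(4,5)P2 substrate. After 3 h at room temperature, reactions were chelator-quenched. Phosphoinositide binding protein and fluorophore-labelled tracer were added, then 1 h dark equilibration and polarization read.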

A short description of data set [13]: Cytotoxicity against human 293T cells. The format is cell-based. Conditions: HEK-293T cells.
Data set [14] has as its system HCT-116. In words: Induction of apoptosis in human HCT116 cells assessed as late apoptotic cells at 1 uM measured after 24 hrs by annexin-v-FITC/propidium iodide staining based FACScan flow cytometry analysis (reference value: 9.61 %). The format is functional.
Data set [15] deals with T1, Phosphatidylinositol 4,5-bisphosphate 3-kinase catalytic subunit delta isoform (Homo sapiens, UniProt O00329).
T1 sequence (O00329 whole entry): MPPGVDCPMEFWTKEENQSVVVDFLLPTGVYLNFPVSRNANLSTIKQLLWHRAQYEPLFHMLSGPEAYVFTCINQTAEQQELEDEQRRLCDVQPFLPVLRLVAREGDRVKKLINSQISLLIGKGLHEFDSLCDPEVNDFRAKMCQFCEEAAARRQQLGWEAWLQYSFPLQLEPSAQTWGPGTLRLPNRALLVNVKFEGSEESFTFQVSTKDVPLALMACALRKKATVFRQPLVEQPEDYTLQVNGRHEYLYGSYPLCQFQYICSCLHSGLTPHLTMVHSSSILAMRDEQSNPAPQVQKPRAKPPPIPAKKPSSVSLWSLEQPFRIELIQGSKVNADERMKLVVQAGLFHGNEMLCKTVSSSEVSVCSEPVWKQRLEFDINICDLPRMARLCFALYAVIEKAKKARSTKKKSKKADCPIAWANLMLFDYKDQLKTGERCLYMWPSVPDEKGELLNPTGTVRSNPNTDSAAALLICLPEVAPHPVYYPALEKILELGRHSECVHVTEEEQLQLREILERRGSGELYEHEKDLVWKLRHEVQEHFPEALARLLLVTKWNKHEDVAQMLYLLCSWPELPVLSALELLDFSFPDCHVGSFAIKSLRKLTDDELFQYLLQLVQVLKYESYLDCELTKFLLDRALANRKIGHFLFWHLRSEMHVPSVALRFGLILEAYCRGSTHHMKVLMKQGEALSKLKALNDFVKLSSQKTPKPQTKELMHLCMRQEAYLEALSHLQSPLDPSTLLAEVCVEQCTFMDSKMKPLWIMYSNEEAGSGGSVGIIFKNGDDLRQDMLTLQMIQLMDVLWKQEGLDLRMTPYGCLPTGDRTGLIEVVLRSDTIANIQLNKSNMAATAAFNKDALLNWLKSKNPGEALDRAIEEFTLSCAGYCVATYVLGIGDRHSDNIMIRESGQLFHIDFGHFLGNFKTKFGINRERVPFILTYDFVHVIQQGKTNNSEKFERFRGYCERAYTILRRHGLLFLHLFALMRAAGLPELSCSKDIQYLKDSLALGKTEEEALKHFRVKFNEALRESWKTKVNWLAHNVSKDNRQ
In words: Inhibition of PI3Kdelta (unknown origin) using diC8-PI(4,5)P2 as substrate incubated for 3 hrs in presence of ATP by fluorescence polarization assay. The procedure, abridged: as §1

The test system of data set [16] is HCT-116. Kind of data set: Induction of apoptosis in human HCT116 cells assessed as viable cells at 0.25 uM measured after 24 hrs by annexin-v-FITC/propidium iodide staining based FACScan flow cytometry analysis (reference value: 78.5 %). The data set is classed as functional. Conditions: HCT-116, 24 h, read-out: Activity.
Data set [17] has as its system HCT-116. In words: Induction of apoptosis in human HCT116 cells assessed as viable cells at 1 uM measured after 24 hrs by annexin-v-FITC/propidium iodide staining based FACScan flow cytometry analysis (reference value: 78.5 %). Conditions: HCT-116, 24 h, read-out: Activity. The format is functional.

Chain of Phosphatidylinositol 4,5-bisphosphate 3-kinase catalytic subunit gamma isoform (P48736 whole entry, canonical isoform): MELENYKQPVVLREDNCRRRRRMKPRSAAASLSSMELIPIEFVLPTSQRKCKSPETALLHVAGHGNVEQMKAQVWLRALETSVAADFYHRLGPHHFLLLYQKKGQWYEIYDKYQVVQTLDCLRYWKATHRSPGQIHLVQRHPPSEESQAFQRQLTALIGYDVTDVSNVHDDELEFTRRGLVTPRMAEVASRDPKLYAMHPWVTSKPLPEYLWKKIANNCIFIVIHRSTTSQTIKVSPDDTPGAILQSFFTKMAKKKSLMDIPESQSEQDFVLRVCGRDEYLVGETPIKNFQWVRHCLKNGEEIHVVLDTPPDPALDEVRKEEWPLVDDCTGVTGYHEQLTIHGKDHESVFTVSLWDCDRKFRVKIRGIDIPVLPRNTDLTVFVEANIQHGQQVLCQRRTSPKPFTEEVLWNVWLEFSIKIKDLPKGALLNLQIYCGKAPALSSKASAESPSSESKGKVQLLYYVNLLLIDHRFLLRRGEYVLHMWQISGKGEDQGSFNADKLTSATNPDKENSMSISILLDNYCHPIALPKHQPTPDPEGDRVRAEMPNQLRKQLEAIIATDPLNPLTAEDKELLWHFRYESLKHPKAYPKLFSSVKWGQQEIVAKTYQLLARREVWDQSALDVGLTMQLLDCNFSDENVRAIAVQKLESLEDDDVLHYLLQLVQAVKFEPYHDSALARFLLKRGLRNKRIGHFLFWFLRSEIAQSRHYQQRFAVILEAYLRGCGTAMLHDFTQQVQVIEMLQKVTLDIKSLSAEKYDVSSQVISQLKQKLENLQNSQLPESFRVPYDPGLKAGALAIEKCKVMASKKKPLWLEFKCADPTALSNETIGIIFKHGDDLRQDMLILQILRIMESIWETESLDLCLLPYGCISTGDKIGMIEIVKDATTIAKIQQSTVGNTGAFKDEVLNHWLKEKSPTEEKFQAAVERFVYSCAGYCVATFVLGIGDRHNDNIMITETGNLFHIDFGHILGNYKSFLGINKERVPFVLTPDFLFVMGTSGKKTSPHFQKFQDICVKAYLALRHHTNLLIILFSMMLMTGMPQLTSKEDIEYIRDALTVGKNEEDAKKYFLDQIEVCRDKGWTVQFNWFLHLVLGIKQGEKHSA

Regarding `O=c1oc2ccccc2c2nn(CN3CCN(S(=O)(=O)c4ccc(Cl)c([N+](=O)[O-])c4)CC3)cc12`, the IC50 in the data set on A549 was 60 nM; in [12], 81 nM; in data set [15], 120 nM. Moreover, the Activity with HCT-116 [1] stood at 17.1%; with HCT-116 [3], 30.8%; with HCT-116 [4], 33.78%; in the data set on HCT-116 [5], 16.1%; with HCT-116 [6], 9.52%; with HCT-116 [7] it was 25.5%. The Activity worked out at 42.4% in the data set on HCT-116 [8], 6.98% in the data set with HCT-116 [10], 46.87% with HCT-116 [11] and 36.9% in the data set with HCT-116 [14]. Besides, the inhibition in vivo at 10 mg/kg in the data set on HCT-116 [2] is 66.4%. Also, the viability at 0.5 µM in the data set with HCT-116 [9] amounted to 46%. This compound also displayed a 50% cytotoxic concentration (CC50) in [13] of 386000 nM. Further, in the data set with HCT-116 [16], the viability at 0.25 µM is 56%. Also, in the data set on HCT-116 [17], the viability at 1 µM turned out to be 36.6%.
